This is an account of results in ChEMBL document CHEMBL4011629, “New Disubstituted Quindoline Derivatives Inhibiting Burkitt's Lymphoma Cell Proliferation by Impeding c-MYC Transcription” (J Med Chem, 2017).

Assay [1] is described as follows: Stabilization of c-Myc Pu27 G-quadruplex DNA (unknown origin) assessed as induction of parallel G-quadruplex formation in absence of K+ ions by CD spectroscopic analysis. Summed up:
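CD spectra: Pu27 at 5 μM in 10 mM Tris-HCl pH 7.4 without or with 100 mM KCl, annealed 95 °C 5 min, slow-cooled, kept at 4 °C overnight, with ligand. Scanned 230–400 in a 4 mm quartz cuvette, 1 nm bandwidth and step, 0.5 s/point; buffer baseline subtracted.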

A short description of assay [2]: Stabilization of 5'-FAM/3'-TAMRA labeled c-Myc Pu22 G-quadruplex DNA (unknown origin) assessed as change in melting temperature at 2 uM by FRET assay. Summed up: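 FRET melting of FAM/TAMRA-labelled FPu22T (0.2 μM) in 10 mM Tris-HCl pH 7.4 with 2 mM KCl, ligand 2 μM, in a real-time PCR machine. Excitation 470 nm, emission 530 nm, read every 1 °C from 37 to 99 °C after 30 s hold at each step; ΔTm versus probe alone.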

A short description of assay [3]: Binding affinity to 5'-FAM labeled duplex DNA (unknown origin) by MST analysis. Summed up: (§1)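 The DNA was annealed at 95 °C for 5 min, slowly cooled and held at 4 °C overnight. Ligand was run as a 12-point series, 0–20 μM for Pu27 and up to 200 μM for duplex. MST was measured, and KD was fitted to a Hill model from three replicates.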
The nature of assay [4]: Stabilization of c-Myc Pu27 G-quadruplex DNA (unknown origin) assessed as induction of parallel G-quadruplex formation in absence of K+ ions by CD spectroscopic analysis.
The nature of assay [5]: Binding affinity to 5'-FAM labeled c-Myc Pu27 G-quadruplex DNA (unknown origin) in presence of K+ ions by MST analysis. Summed up:
as §1

The next assay concerns Raji. In words: Antiproliferative activity against human Raji cells after 48 hrs by MTT assay. Type of assay: functional, cell-based. Summed up:
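RAJI cells were seeded at 5 × 10^3 cells per well and treated for 48 h, with a DMSO-matched control. MTT at 0.5 mg/mL was added for 4 h at 37 °C, followed by overnight lysis at 37 °C and absorbance at 570 nm. Each assay was done in triplicate. IC50 came from the dose-dependent percentage survival versus the control.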
In general terms: Tetrazolium dyes change colour on reduction, which living cells bring about.

Assay [6] can be described thus: Selectivity ratio of Kd for 5'-FAM labeled duplex DNA (unknown origin) to Kd for 5'-FAM labeled c-Myc Pu27 G-quadruplex DNA (unknown origin). Summed up: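 MST binding: FAM-Pu27 or FAM-duplex oligo at 10 μM in 10 mM Tris-HCl pH 7.4 with 150 mM KCl, annealed 95 °C 5 min, slow-cooled, held 4 °C overnight. Ligand titrated as a 12-point series, 0–20 μM for G4 or up to 200 μM for duplex. KD fitted with Hill model; three replicates.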

Calls of active or inactive are those of the source. No cut-off for these calls is given here.

For orientation: ΔTm means the shift of the melting midpoint relative to a reference. A word on the Kd: it is a measure of binding affinity in units of concentration. In the case of `CCN(CC)CCNC(=O)COc1ccc2oc3c(NCCN(CC)CC)c4ccccc4[n+](C)c3c2c1`, the outcome in assay [1], in assay [3] and in assay [4] was Active. The thermal shift (ΔTm) in assay [2] was in the range of 13.5 to 36.7 °C. Besides, the Kd in assay [5] was 0.8 µM.

As usually defined, the IC50 is the concentration at which inhibition is half-maximal. A higher IC50 goes with weaker potency in that assay. Consider `CN(C)CCNC(=O)COc1ccc2oc3c(NCCN(C)C)c4ccccc4nc3c2c1`, for which the outcome in assay [1], in assay [4] and in assay [5] was Active. Further, the ΔTm in assay [2] fell in the range of 13.5 to 36.7 °C. Also, the concentration for half-maximal inhibition (IC50) in the assay with Raji was in the range of 1 to 4 µM. For the same molecule, the Selectivity ratio in assay [6] lay in the range of 2.9 to 9.7.

As for `CN(C)CCCCNC(=O)COc1ccc2oc3c(NCCCCN(C)C)c4ccccc4[n+](C)c3c2c1`, the result in assay [1], in assay [3], in assay [4] and in assay [5] was Active. In assay [2], the thermal shift (ΔTm) is 13.5 to 36.7 °C.

On to `CN(C)CCCNC(=O)COc1ccc2oc3c(NCCCN(C)C)c4ccccc4nc3c2c1`, for which the result in assay [1], in assay [4] and in assay [5] was Active. Further, the ΔTm in assay [2] worked out at 21.2 °C. For the same molecule, the half-inhibitory concentration (IC50) in the assay with Raji is 1 to 4 µM. Also, the Selectivity ratio in assay [6] lay in the range of 2.9 to 9.7.

Regarding `C[n+]1c2ccccc2c(NCCN2CCCCC2)c2oc3ccc(OCC(=O)NCCN4CCCCC4)cc3c21`, the outcome in assay [1], in assay [3], in assay [4] and in assay [5] was Active. In addition, in assay [2], the shift in melting temperature (ΔTm) came out at 30 °C.

In the case of `CN(C)CCCNc1c2ccccc2[n+](C)c2c1oc1ccc(OCC3CC[N+](C)(C)CC3)cc12`, the result in assay [1], in assay [3], in assay [4] and in assay [5] was Active. Also, the ΔTm in assay [2] was in the range of 33.1 to 36.7 °C.

`CCN(CC)CCNC(=O)COc1ccc2oc3c(NCCN(CC)CC)c4ccccc4nc3c2c1`: the outcome in assay [1], in assay [4] and in assay [5] was Active. The thermal shift (ΔTm) in assay [2] was in the range of 13.5 to 36.7 °C. The molecule further gave a 50% inhibitory concentration (IC50) with Raji of 1 to 4 µM. For the same molecule, in assay [6], the Selectivity ratio was 2.9 to 9.7.

With `CN(C)CCNc1c2ccccc2[n+](C)c2c1oc1ccc(OCC[N+](C)(C)C)cc12`, the result in assay [1], in assay [3], in assay [4] and in assay [5] was Active. Besides, the ΔTm in assay [2] was 33.1 to 36.7 °C.

For the molecule `CCN(CC)CCCNC(=O)COc1ccc2oc3c(NCCCN(CC)CC)c4ccccc4[n+](C)c3c2c1`, the result in assay [1], in assay [3] and in assay [4] was Active. Further, the ΔTm in assay [2] was 13.5 to 36.7 °C. Also, in assay [5], the Kd was 0.7 µM.

`O=C(COc1ccc2oc3c(NCCN4CCCCC4)c4ccccc4nc3c2c1)NCCN1CCCCC1`: the outcome in assay [1], in assay [4] and in assay [5] was Active. In addition, in assay [2], the ΔTm was 13.5 to 36.7 °C. Further, the concentration for half-maximal inhibition (IC50) in the assay on Raji is 1 to 4 µM. Also, the Selectivity ratio in assay [6] lay within 2.9 to 9.7.

For the molecule `CCN(CC)CCCNC(=O)COc1ccc2oc3c(NCCCN(CC)CC)c4ccccc4nc3c2c1`, the result in assay [1], in assay [4] and in assay [5] was Active. The ΔTm in assay [2] lay within 13.5 to 36.7 °C. In addition, the IC50 with Raji fell in the range of 1 to 4 µM. The Selectivity ratio in assay [6] is 2.9 to 9.7.

On to `CN(C)CCCNc1c2ccccc2nc2c1oc1cc(OCCN(C)C)ccc12`, for which the outcome in assay [1] and in assay [4] was Active. Further, the ΔTm in assay [2] fell in the range of 22.1 to 25.2 °C. Moreover, in the assay on Raji, the IC50 lay within 1 to 4 µM. The Selectivity ratio in assay [6] lay within 2.5 to 10.1. Moreover, in assay [5], the Kd was 1.3 to 4.9 µM.

For `CN(C)CCNc1c2ccccc2nc2c1oc1ccc(OCCN(C)C)cc12`, the result in assay [1] and in assay [4] was Active. For the same molecule, in assay [2], the thermal shift (ΔTm) was in the range of 13.5 to 36.7 °C. Moreover, the IC50 with Raji was in the range of 1 to 4 µM. In addition, the Selectivity ratio in assay [6] fell in the range of 2.5 to 10.1. Besides, the equilibrium dissociation constant (Kd) in assay [5] was in the range of 1.3 to 4.9 µM.

Regarding `CN(C)CCCNc1c2ccccc2nc2c1oc1cc(OCCCN(C)C)ccc12`, the outcome in assay [1] and in assay [4] was Active. The shift in melting temperature (ΔTm) in assay [2] is 22.1 to 25.2 °C. The same molecule yielded an IC50 with Raji of 1 to 4 µM. For the same molecule, the Selectivity ratio in assay [6] was 2.5 to 10.1. Moreover, the Kd in assay [5] lay in the range of 1.3 to 4.9 µM.

For `C[n+]1c2ccccc2c(NCCN2CCOCC2)c2oc3ccc(OCC(=O)NCCN4CCOCC4)cc3c21`, the outcome in assay [1], in assay [3], in assay [4] and in assay [5] was Active. Further, in assay [2], the shift in melting temperature (ΔTm) came out at 28.4 °C.

Regarding `C[n+]1c2ccccc2c(NCCCN2CCOCC2)c2oc3ccc(OCC(=O)NCCCN4CCOCC4)cc3c21`, the outcome in assay [1], in assay [3], in assay [4] and in assay [5] was Active. In addition, the ΔTm in assay [2] turned out to be 36.1 °C.

For the molecule `C[n+]1c2ccccc2c(NCCCN2CCCCC2)c2oc3ccc(OCC(=O)NCCCN4CCCCC4)cc3c21`, the result in assay [1], in assay [3], in assay [4] and in assay [5] was Active. Also, the shift in melting temperature (ΔTm) in assay [2] is 35.2 °C.

As for `CN1CCN(CCNC(=O)COc2ccc3oc4c(NCCN5CCN(C)CC5)c5ccccc5[n+](C)c4c3c2)CC1`, the outcome in assay [1], in assay [3], in assay [4] and in assay [5] was Active. In assay [2], the shift in melting temperature (ΔTm) is 13.5 to 36.7 °C.

With `CN(C)CCNC(=O)COc1ccc2oc3c(NCCN(C)C)c4ccccc4[n+](C)c3c2c1`, the outcome in assay [1], in assay [3], in assay [4] and in assay [5] was Active. Also, the ΔTm in assay [2] lay within 13.5 to 36.7 °C.

In the case of `CN(C)CCCNc1c2ccccc2nc2c1oc1c(OCCN(C)C)cccc12`, the outcome in assay [1] and in assay [4] was Active. Besides, the thermal shift (ΔTm) in assay [2] turned out to be 18.6 °C. In the assay with Raji, this molecule gave an IC50 of 1 to 4 µM. Also, the Selectivity ratio in assay [6] fell in the range of 2.5 to 10.1. The Kd in assay [5] lay within 1.3 to 4.9 µM.

Consider `CN(C)CCCNC(=O)COc1ccc2oc3c(NCCCN(C)C)c4ccccc4[n+](C)c3c2c1`, for which the result in assay [1], in assay [3], in assay [4] and in assay [5] was Active. The ΔTm in assay [2] is 35.6 °C.

With `CN(C)CCCNc1c2ccccc2nc2c1oc1ccc(OCCN(C)C)cc12`, the result in assay [1] and in assay [4] was Active. Further, in assay [2], the shift in melting temperature (ΔTm) was 22.1 to 25.2 °C. The molecule also returned a half-inhibitory concentration (IC50) with Raji of 1 to 4 µM. Moreover, the Selectivity ratio in assay [6] fell in the range of 2.5 to 10.1. The Kd in assay [5] lay in the range of 1.3 to 4.9 µM.

Turning to `CN(C)CCCNc1c2ccccc2nc2c1oc1ccc(OCCCN(C)C)cc12`, the result in assay [1] and in assay [4] was Active. For the same molecule, the ΔTm in assay [2] is 22.1 to 25.2 °C. Also, in the assay on Raji, the concentration for half-maximal inhibition (IC50) is 1 to 4 µM. The Selectivity ratio in assay [6] lay in the range of 2.5 to 10.1. The dissociation constant Kd in assay [5] was 1.3 to 4.9 µM.

In the case of `CN(C)CCCNc1c2ccccc2[n+](C)c2c1oc1ccc(OCCC[N+](C)(C)C)cc12`, the result in assay [1], in assay [3], in assay [4] and in assay [5] was Active. Moreover, the shift in melting temperature (ΔTm) in assay [2] lay in the range of 33.1 to 36.7 °C.

As for `CN(C)CCCNc1c2ccccc2nc2c1oc1c(OCCCN(C)C)cccc12`, the result in assay [1] and in assay [4] was Active. Besides, the ΔTm in assay [2] was 13.5 °C. In the assay on Raji, this molecule gave a half-inhibitory concentration (IC50) of 1 to 4 µM. For the same molecule, in assay [6], the Selectivity ratio lay within 2.5 to 10.1. Moreover, the equilibrium dissociation constant (Kd) in assay [5] fell in the range of 1.3 to 4.9 µM.

With `CN(C)CCCNc1c2ccccc2[n+](C)c2c1oc1ccc(OCC[N+](C)(C)C)cc12`, the result in assay [1], in assay [3], in assay [4] and in assay [5] was Active. Besides, the ΔTm in assay [2] lay in the range of 33.1 to 36.7 °C.
